{
  "source": "ChEMBL document CHEMBL1158813",
  "about": "“Diastereomeric quinolinone alkaloids from the marine-derived fungus Penicillium janczewskii” (2005)",
  "type_in_all_cases": "functional",
  "settings_in_all_cases": "read-out: Activity",
  "key": {"K562": {"tested_on": "K562", "experiment": "Cytotoxicity against human K562 cells assessed as cell viability at 10 ug/mL by SRB assay", "how_it_was_run": "(§1)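 SRB assay. Cells were plated at 5000–10 000 cells/well, depending on doubling time, and grown 24 h before compound addition. Compounds were dissolved in MeOH or DMSO and tested at 1 µg per 100 µL well (10 µg/mL) in complete medium for 48 h. Cells were fixed with cold TCA for 30 min on ice, at 10% final for adherent cells and 16% for suspension cells. Plates were stained with 0.4% SRB in 1% acetic acid for 10 min at room temperature, dye was solubilized in 10 mM Tris/KOH pH 10.5, and A550 was read.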"}, "A549": {"tested_on": "A549", "experiment": "Cytotoxicity against human A549 cells assessed as cell viability at 10 ug/mL by SRB assay", "how_it_was_run": "as §1"}, "MDA-MB-231": {"tested_on": "MDA-MB-231", "experiment": "Cytotoxicity against human MDA-MB-231 cells assessed as cell viability at 10 ug/mL by SRB assay", "how_it_was_run": "as §1"}, "SK-OV-3": {"tested_on": "SK-OV-3", "experiment": "Cytotoxicity against human SKOV3 cells assessed as cell viability at 10 ug/mL by SRB assay", "how_it_was_run": "as §1"}, "CAKI-1": {"tested_on": "CAKI-1", "experiment": "Cytotoxicity against human Caki1 cells assessed as cell viability at 10 ug/mL by SRB assay", "how_it_was_run": "as §1"}, "HT-29": {"tested_on": "HT-29", "experiment": "Cytotoxicity against human HT-29 cells assessed as cell viability at 10 ug/mL by SRB assay", "how_it_was_run": "as §1"}, "DU-145": {"tested_on": "DU-145", "experiment": "Cytotoxicity against human DU145 cells assessed as cell viability at 10 ug/mL by SRB assay", "how_it_was_run": "as §1"}, "SK-MEL-2": {"tested_on": "SK-MEL-2", "experiment": "Cytotoxicity against human SK-MEL-2 cells assessed as cell viability at 10 ug/mL by SRB assay", "how_it_was_run": "as §1"}},
  "data": [
    {"smiles": "COc1ccc([C@@]2(O)c3ccccc3NC(=O)[C@@H]2O)cc1", "values": [
      {"measurement": "viability at 10 µg/mL", "setting": "K562", "result": 36.6, "unit": "%"},
      {"measurement": "viability at 10 µg/mL", "setting": "A549", "result": 56.8, "unit": "%"},
      {"measurement": "viability at 10 µg/mL", "setting": "MDA-MB-231", "result": 31.8, "unit": "%"},
      {"measurement": "viability at 10 µg/mL", "setting": "SK-OV-3", "result": 8.1, "unit": "%"},
      {"measurement": "viability at 10 µg/mL", "setting": "CAKI-1", "result": 65.1, "unit": "%"},
      {"measurement": "viability at 10 µg/mL", "setting": "HT-29", "result": 32.8, "unit": "%"},
      {"measurement": "viability at 10 µg/mL", "setting": "DU-145", "result": 48.4, "unit": "%"},
      {"measurement": "viability at 10 µg/mL", "setting": "SK-MEL-2", "result": 39, "unit": "%"}
    ]},
    {"smiles": "COc1ccc([C@@]2(O)c3ccccc3NC(=O)[C@H]2O)cc1", "values": [
      {"measurement": "viability at 10 µg/mL", "setting": "K562", "result": 52.4, "unit": "%"},
      {"measurement": "viability at 10 µg/mL", "setting": "A549", "result": 56.3, "unit": "%"},
      {"measurement": "viability at 10 µg/mL", "setting": "MDA-MB-231", "result": 52.9, "unit": "%"},
      {"measurement": "viability at 10 µg/mL", "setting": "SK-OV-3", "result": 44.6, "unit": "%"},
      {"measurement": "viability at 10 µg/mL", "setting": "CAKI-1", "result": 80.3, "unit": "%"},
      {"measurement": "viability at 10 µg/mL", "setting": "HT-29", "result": 58.8, "unit": "%"},
      {"measurement": "viability at 10 µg/mL", "setting": "DU-145", "result": 50.6, "unit": "%"},
      {"measurement": "viability at 10 µg/mL", "setting": "SK-MEL-2", "result": 55.2, "unit": "%"}
    ]},
    {"smiles": "COc1ccc([C@@]2(O)c3c(ccc(CC=C(C)C)c3O)NC(=O)[C@@H]2OC)cc1", "note": "[PENIPREQUINOLONE]", "values": [
      {"measurement": "viability at 10 µg/mL", "setting": "MDA-MB-231", "result": 8.4, "unit": "%"},
      {"measurement": "viability at 10 µg/mL", "setting": "SK-OV-3", "result": 20.2, "unit": "%"},
      {"measurement": "viability at 10 µg/mL", "setting": "HT-29", "result": 4, "unit": "%"},
      {"measurement": "viability at 10 µg/mL", "setting": "DU-145", "result": 30.8, "unit": "%"}
    ]}
  ]
}
